Measurements from BindingDB's records for doi:10.1021/jm300345z (University of Copenhagen, 2012).

What was measured:
[1] = target: Excitatory amino acid transporter 1 (Homo sapiens, UniProt P43003); assay: Inhibition of human EAAT1 expressed in HEK293 cells assessed as inhibition of 3[H]-D-Aspartate uptake after 6 mins by scintillation counting method
Summary of the method: (§1)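 HEK293 cell lines expressing EAAT1, EAAT2 or EAAT3 were cultured and assayed for [³H]-D-aspartate uptake, following an earlier published protocol. Inhibition is reported as IC50 in μM, with pIC50 ± SEM.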

[2] = target: T1, Excitatory amino acid transporter 3 (Homo sapiens, UniProt P43005); assay: Inhibition of human EAAT3 expressed in HEK293 cells assessed as inhibition of 3[H]-D-Aspartate uptake after 6 mins by scintillation counting method; summary of the method: as §1
T1 sequence (P43005 whole entry): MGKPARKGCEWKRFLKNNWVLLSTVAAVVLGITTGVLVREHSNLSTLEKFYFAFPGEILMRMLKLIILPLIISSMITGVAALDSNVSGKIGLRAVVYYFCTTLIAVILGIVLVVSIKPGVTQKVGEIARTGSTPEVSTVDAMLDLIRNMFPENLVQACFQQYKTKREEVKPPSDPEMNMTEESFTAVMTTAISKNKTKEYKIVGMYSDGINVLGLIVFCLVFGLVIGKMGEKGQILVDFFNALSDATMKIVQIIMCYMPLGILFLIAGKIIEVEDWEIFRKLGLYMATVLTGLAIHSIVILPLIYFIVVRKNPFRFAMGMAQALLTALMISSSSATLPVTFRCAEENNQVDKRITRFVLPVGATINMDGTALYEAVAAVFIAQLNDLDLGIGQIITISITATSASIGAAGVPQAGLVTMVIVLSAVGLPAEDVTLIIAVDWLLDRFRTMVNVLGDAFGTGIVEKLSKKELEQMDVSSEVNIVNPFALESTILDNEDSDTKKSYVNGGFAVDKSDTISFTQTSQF

[3] = target: Excitatory amino acid transporter 2 (Homo sapiens, UniProt P43004); assay: Inhibition of human EAAT2 expressed in HEK293 cells assessed as inhibition of 3[H]-D-Aspartate uptake after 6 mins by scintillation counting method; summary of the method: as §1
Chain of Excitatory amino acid transporter 2 (P43004 whole entry): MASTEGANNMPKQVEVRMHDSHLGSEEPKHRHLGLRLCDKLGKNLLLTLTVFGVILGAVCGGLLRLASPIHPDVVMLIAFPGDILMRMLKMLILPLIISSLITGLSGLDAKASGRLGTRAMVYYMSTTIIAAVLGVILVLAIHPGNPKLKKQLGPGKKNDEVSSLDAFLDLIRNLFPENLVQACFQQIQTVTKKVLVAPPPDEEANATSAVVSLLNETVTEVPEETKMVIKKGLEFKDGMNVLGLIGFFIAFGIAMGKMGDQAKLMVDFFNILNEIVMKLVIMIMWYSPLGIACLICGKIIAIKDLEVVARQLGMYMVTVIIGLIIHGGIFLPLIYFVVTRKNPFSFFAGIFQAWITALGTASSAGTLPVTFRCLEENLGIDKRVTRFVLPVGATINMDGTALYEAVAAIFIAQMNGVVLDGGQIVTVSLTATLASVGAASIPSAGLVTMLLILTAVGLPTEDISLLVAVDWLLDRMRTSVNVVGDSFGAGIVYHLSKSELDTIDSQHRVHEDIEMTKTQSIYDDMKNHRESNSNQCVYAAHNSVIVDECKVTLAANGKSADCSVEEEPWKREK

Chain of Excitatory amino acid transporter 1 (P43003 whole entry): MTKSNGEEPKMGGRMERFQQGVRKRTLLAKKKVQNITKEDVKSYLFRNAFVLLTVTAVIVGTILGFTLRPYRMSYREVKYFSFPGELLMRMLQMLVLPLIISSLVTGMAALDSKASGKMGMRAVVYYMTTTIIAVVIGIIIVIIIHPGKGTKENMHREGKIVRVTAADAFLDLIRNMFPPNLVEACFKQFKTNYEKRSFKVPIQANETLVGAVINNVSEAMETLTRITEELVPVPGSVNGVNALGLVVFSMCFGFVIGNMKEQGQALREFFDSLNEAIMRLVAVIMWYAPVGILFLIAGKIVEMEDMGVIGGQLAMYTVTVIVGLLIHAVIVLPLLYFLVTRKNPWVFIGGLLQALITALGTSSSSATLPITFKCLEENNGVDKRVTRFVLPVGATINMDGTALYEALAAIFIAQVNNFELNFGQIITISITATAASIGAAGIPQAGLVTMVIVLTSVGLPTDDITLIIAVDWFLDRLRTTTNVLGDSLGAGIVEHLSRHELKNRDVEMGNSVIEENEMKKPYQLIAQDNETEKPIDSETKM

Compound | IC50 [1] | IC50 [2] | IC50 [3]
N#CC1C(=N)OC2=C(C(=O)CN(C(=O)c3ccccc3)C2)C1c1ccccc1 (configuration not stated) | > 100 µM | > 100 µM | > 100 µM
CC1(C)C2=C(CC(c3ccccc3)CC2=O)OC(=N)C1C#N (configuration not stated) | > 300 µM | – | –
N#CC1C(=N)OC2=C(C(=O)CN(c3ccccc3)C2)C1c1ccccc1 (configuration not stated) | > 100 µM | > 100 µM | > 100 µM
